In ChEMBL document CHEMBL1795215, “Design, synthesis and biological assessment of novel N-substituted 3-(phthalimidin-2-yl)-2,6-dioxopiperidines and 3-substituted 2,6-dioxopiperidines for TNF-α inhibitory activity” (Bioorg Med Chem, 2011):

What was measured:
RAW264.7 [1] = assay: Inhibition of LPS-induced TNFalpha production in mouse RAW264.7 cells assessed as TNFalph activity at 30 uM by ELISA relative to untreated control; type: functional; set-up: scale not given: the % may be the effect or the level left
Outline: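 RAW 264.7 cells were cultured and exposed to compound at 30 μM together with LPS. TNF-α protein in the culture medium was quantified by a mouse TNF-α-specific ELISA and expressed as % of the appropriate control. Values are mean ± S.E.M., n = 3, with Student's t-test (P<0.05 significant).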

[2] = Toxicity against mouse RAW264.7 cells assessed as cell viability at 30 uM by Cell titer 96 squeous one solution cell proliferation assay untreated control; type: cell-based; details: read-out: Activity
Outline: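 Viability of RAW 264.7 cells given 30 μM compound with LPS was read by CellTiter 96 Aqueous One tetrazolium dye formation, with absorbance at 490 nm. Results are % change in O.D. versus the appropriate control, mean ± S.E.M., n = 3, with Student's t-test (P<0.05 significant).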

RAW264.7 [3] = assay: Inhibition of LPS-induced TNFalpha production in mouse RAW264.7 cells assessed as TNFalph activity at 30 uM by ELISA relative to thalidomide; type: functional
Outline: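 LPS-stimulated RAW 264.7 cells were treated at 30 μM, and TNF-α in the medium was measured by mouse TNF-α ELISA as % of vehicle control (n = 3). Fold activity relative to thalidomide = (100 − compound TNF-α % control)/(100 − thalidomide TNF-α % control).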

SMILES | Activity (RAW264.7 [1]) [%] | viability at 30 µM [2] [%] | fold change (FC) (RAW264.7 [3])
O=C1CCC(N2Cc3ccccc3C2=O)C(=O)N1CSC(=S)N1CCCCC1 (stereo unspecified) | 96 | 112 | 4
O=C1CCCC(=O)N1CN1C(=O)CCC(N2Cc3ccccc3C2=O)C1=O (stereo unspecified) | 79 | 102 | 21
O=C1CCC(N2Cc3ccccc3C2=O)C(=O)N1CSC(=S)NC1CCCCC1 (stereo unspecified) | 55 | 103 | 45
Nc1cccc2c1CN(C1CCC(=O)NC1=O)C2=O (stereo unspecified) [LENALIDOMIDE] | 109 | 106 | -9
O=C1CCC(N2C(=O)c3cccnc3C2=O)C(=O)N1 (stereo unspecified) | 104 | 95 | -4
O=C1CCC(N2S(=O)(=O)c3ccccc3S2(=O)=O)C(=O)N1 (stereo unspecified) | 55 | 109 | 45
N=C1c2ccccc2C(=O)N1C1CCC(=O)NC1=O (stereo unspecified) | 67 | 84 | 33
O=C1CCC(N2Cc3ccccc3C2=O)C(=O)N1CN1C(=O)c2ccccc2C1=O (stereo unspecified) | 88 | 98 | 12
O=C1CCC(N2C(=O)c3ccncc3C2=O)C(=O)N1 (stereo unspecified) | 96 | 96 | 4
O=C1CCC(N2Cc3ccccc3C2=O)C(=O)N1CN1C(=S)CCCC1=S (stereo unspecified) | 63 | 94 | 37
O=C1CCC(N2Cc3ccccc3C2=O)C(=O)N1CN1C(=S)c2ccccc2C1=S (stereo unspecified) | 52 | 82 | 48
N=C1N/C(=N\C2CCC(=O)NC2=O)c2ccccc21 (stereo unspecified) | 61 | 116 | 39
